The record followed here is the array DNA melting data of Ke et al. (doi:10.1101/2024.01.08.574731).

Data set [1] is described as follows: melting temperature; fluorescence melt of hairpins on a sequencing array, two-state fit, raised by 9.35 °C to match UV melts. The conditions noted are these: sodium 0.088 M. A digest of the protocol: (§1)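 Melting temperature and folding enthalpy were derived from bootstrapped two-state fits. The fitted temperatures were raised by 9.35 °C to agree with UV melts, and four replicates were combined by inverse variance. The underlying data were Cy3 fluorescence images of library hairpins, with annealed Cy3 and quencher oligos, on a sequenced MiSeq flow cell in 50 mM Na-HEPES pH 8.0, 25 mM NaCl, taken in 2.5 °C steps up to 60 °C, normalised to pre-quench Cy3 and to control constructs.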

Data set [2] can be described thus: folding enthalpy; higher = less favourable; fluorescence melt of hairpins on a sequencing array, two-state fit. As to conditions: sodium 0.088 M. A digest of the protocol:
as §1

Consider GCAGTGCGAAAGCTTTGC (((..((....))..))), for which the Tm in data set [1] came out at 51.2 °C. Besides, in data set [2], the folding enthalpy was -14 kcal/mol.
GCTCGAGGAAACTCGAAC (.(((((....))))).): the Tm in data set [1] is 40.9 °C. The folding enthalpy in data set [2] was -18.1 kcal/mol.
The like results for GCCACAGGAAACTGTAGC ((.((((....)))).)) were, in that order, 39.4 °C and -24.3 kcal/mol.
The corresponding values for GGGCGGGCGAAAGCCCCC (((..(((....)))))) are 51.2 °C and -11.5 kcal/mol.
Regarding GCTGGCGAAAGCCCAAGC ((((((....)))..))), the Tm in data set [1] turned out to be 50 °C. In addition, in data set [2], the folding enthalpy is -15.3 kcal/mol.
The corresponding values for GTATTGCGAAAGCACTAC (((.(((....))).))) are 39.4 °C and -21.5 kcal/mol.
The like results for GCGTGATAACGC ((((....)))) were, in that order, 69.3 °C and -26.9 kcal/mol.
The corresponding values for GCCACAGGAAACTGTGAC (.(((((....))))).) are 46 °C and -15.9 kcal/mol.
GATCCACAGATGGATC ((((((....)))))): the Tm in data set [1] is 49 °C. For the same sequence, the folding enthalpy in data set [2] is -38.6 kcal/mol.
The corresponding values for GGATGCGAAAGCACGTCC ((((((....)))..))) are 33.1 °C and -12 kcal/mol.
The like results for GCGAATCTTCGC ((((....)))) were, in that order, 52.8 °C and -28 kcal/mol.
The like results for GGGTGAGGAAACTTACCC ((((.((....)).)))) were, in that order, 47.7 °C and -35.7 kcal/mol.
For GTTCGCGAAAGCGACAAC ((((((....)))..))), the Tm in data set [1] was found to be 34.8 °C. Moreover, in data set [2], the folding enthalpy was -7.58 kcal/mol.
The like results for GACCGACGAAAGTCAGTC (((.(((....))).))) were, in that order, 47.9 °C and -23.5 kcal/mol.
The corresponding values for GATCGATGTGTCGATC ((((((....)))))) are 57.9 °C and -40.2 kcal/mol.
The like results for GCGTCGCGAAAGCTAGGC ((.(.((....)).).)) were, in that order, 36.8 °C and -20.9 kcal/mol.
As to GAGCTTGGAAACAAGCCC (.(((((....))))).), in data set [1], the Tm turned out to be 42.8 °C. Further, the folding enthalpy in data set [2] was -13.2 kcal/mol.
GGCCTGCGAAAGCACGCC (((.(((....))).))): the Tm in data set [1] is 53.4 °C. For the same sequence, the folding enthalpy in data set [2] was -37.6 kcal/mol.
The like results for CGCTCGCGGAAACGCGCG (((..(((....)))))) were, in that order, 61.2 °C and -7.4 kcal/mol.
Turning to GGCCATGCGAAAGCAGCC (((..(((....)))))), the Tm in data set [1] turned out to be 48.4 °C. The folding enthalpy in data set [2] is -17.1 kcal/mol.
The corresponding values for GTAAACGCGAAAGCGTAC (((..(((....)))))) are 35 °C and -8.26 kcal/mol.
The like results for GCGTCACTACGC ((((....)))) were, in that order, 52.8 °C and -25.3 kcal/mol.
Turning to CGCGGATCTCTCCGCG ((((((....)))))), the Tm in data set [1] is 66.8 °C. Also, the folding enthalpy in data set [2] is -51 kcal/mol.
The corresponding values for TGAATGAAAATTCA (((((....))))) are 30.4 °C and -9.75 kcal/mol.
Consider GGTATCGAAAGATGACC ((((((....))).))), for which the Tm in data set [1] turned out to be 36.6 °C. Also, the folding enthalpy in data set [2] is -22.1 kcal/mol.
The like results for GTAGAACGAAAGTTTAC (((.(((....)))))) were, in that order, 27.4 °C and -9.99 kcal/mol.
The like results for GCGTGCGAAAGCATCGC ((((((....))).))) were, in that order, 67.2 °C and -30.9 kcal/mol.
The corresponding values for GTAGTGTCGAAAGACTAC (((..(((....)))))) are 33.3 °C and -15.1 kcal/mol.
Consider GATCCTTCTCAGGATC ((((((....)))))), for which the Tm in data set [1] came out at 50.9 °C. For the same sequence, the folding enthalpy in data set [2] is -45 kcal/mol.
The corresponding values for GGCTGCGGAAACGCAGTC (.(((((....))))).) are 66.1 °C and -22.4 kcal/mol.
The corresponding values for GCGTGATTACGC ((((....)))) are 52.5 °C and -22.2 kcal/mol.
The corresponding values for GCTGTAGGAAACTACAGC (((((((....))))))) are 63.3 °C and -44.6 kcal/mol.
Turning to GATCTGATGGCAGATC ((((((....)))))), the Tm in data set [1] came to 47.7 °C. In addition, the folding enthalpy in data set [2] was -36.5 kcal/mol.
The like results for GCTTCCGAAAGGAAAGC ((((((....))).))) were, in that order, 54.3 °C and -38.7 kcal/mol.
As to GCAAAGCGAAAGCGTAGC ((.(.((....)).).)), the Tm in data set [1] turned out to be 55.9 °C. In addition, in data set [2], the folding enthalpy was -17.1 kcal/mol.
The corresponding values for GATTGCGAAAGCAGATC ((((((....))).))) are 42.9 °C and -15.8 kcal/mol.
The like results for GATCTGAGGTCAGATC ((((((....)))))) were, in that order, 49.4 °C and -40.6 kcal/mol.
The like results for GTCAGCCGAAAGGCGAC (((.(((....)))))) were, in that order, 61.5 °C and -15 kcal/mol.
As to GGACATCCGAAAGGATCC (((..(((....)))))), the Tm in data set [1] was found to be 29.3 °C. Besides, in data set [2], the folding enthalpy was -12.6 kcal/mol.
The corresponding values for GTCCCCGAAAGGGTCGAC ((((((....)))..))) are 35.4 °C and -13.6 kcal/mol.
The like results for GGACTCGAAAGAGTCTCC ((((((....)))..))) were, in that order, 53.3 °C and -10.4 kcal/mol.
The like results for GCCTAGGGAAACCTAGAC (.(((((....))))).) were, in that order, 35.4 °C and -19.6 kcal/mol.
In the case of GCGATAGCTCGC ((((....)))), the Tm in data set [1] worked out at 65.8 °C. In data set [2], the folding enthalpy is -9.76 kcal/mol.
Regarding GTCGACGAAAGTCTGGAC ((((((....)))..))), the Tm in data set [1] turned out to be 39.8 °C. Besides, the folding enthalpy in data set [2] is -16.1 kcal/mol.
The like results for GATCCGCCCGCGGATC ((((((....)))))) were, in that order, 68.7 °C and -38.3 kcal/mol.
The like results for GTAATTCGAAAGAAGTAC (((.(((....))).))) were, in that order, 42.3 °C and -25 kcal/mol.
The like results for GGCCCTCGAAAGAGAGCC (((.(((....))).))) were, in that order, 53.3 °C and -46.6 kcal/mol.
With GATCTCCTTCGAGATC ((((((....)))))), the Tm in data set [1] is 52.1 °C. The folding enthalpy in data set [2] was -42.5 kcal/mol.
The corresponding values for GATCGTCCGCACGATC ((((((....)))))) are 54.4 °C and -39.6 kcal/mol.
The corresponding values for AAATGGAAACATTT (((((....))))) are 27.2 °C and -9.49 kcal/mol.
The corresponding values for GATCAGCTGACTGATC ((((((....)))))) are 51.5 °C and -37.6 kcal/mol.
For the sequence GCCTGGCGAAAGCCCCGC ((..(((....)))..)), the Tm in data set [1] worked out at 36.3 °C. Further, the folding enthalpy in data set [2] was -8.33 kcal/mol.
The like results for GCGGTTCTCCGC ((((....)))) were, in that order, 58.3 °C and -31.9 kcal/mol.
For GTAGTCGAAAGACGTTAC ((((((....)))..))), the Tm in data set [1] came out at 35 °C. Moreover, the folding enthalpy in data set [2] is -12.2 kcal/mol.
The like results for GTGCCATCGAAAGATCAC (((..(((....)))))) were, in that order, 38.4 °C and -5.32 kcal/mol.
With GATCAATTCCTTGATC ((((((....)))))), the Tm in data set [1] is 45.4 °C. Moreover, in data set [2], the folding enthalpy was -35.3 kcal/mol.
The corresponding values for GGCTATGGAAACGTAGCC (((((.(....).))))) are 52.6 °C and -46 kcal/mol.
The like results for GCCTGAGGAAACTCAGAC (.(((((....))))).) were, in that order, 40.7 °C and -16.7 kcal/mol.
The corresponding values for GGAAACGGAAACGTTTCC (((((((....))))))) are 64.8 °C and -45.5 kcal/mol.
With GATGTTGGAAACGACATC (((((.(....).))))), the Tm in data set [1] was 47.2 °C. The folding enthalpy in data set [2] was -33.6 kcal/mol.
The like results for GATCTCACGAAAGTGATC (((..(((....)))))) were, in that order, 30.2 °C and -9.7 kcal/mol.
The like results for GATTAGCCGAAAGGCATC (((..(((....)))))) were, in that order, 28.5 °C and -7.43 kcal/mol.
As for GTAGCTCGAAAGAGTAC (((.(((....)))))), the Tm in data set [1] worked out at 36.2 °C. Moreover, the folding enthalpy in data set [2] is -18.3 kcal/mol.
As for GCCCTCGCGAAAGCGGGC (((..(((....)))))), in data set [1], the Tm was found to be 59.6 °C. For the same sequence, in data set [2], the folding enthalpy is -14.2 kcal/mol.
The like results for GTGCCTCGAAAGAGCCAC (((.(((....))).))) were, in that order, 43.2 °C and -21 kcal/mol.
The like results for GCATCGCGAAAGCCACGC ((.(.((....)).).)) were, in that order, 26.5 °C and -10.2 kcal/mol.
The corresponding values for GCGGGGCTCCGC ((((....)))) are 67.4 °C and -26.7 kcal/mol.
For GACACGCCGAAAGGCGTC (((..(((....)))))), the Tm in data set [1] stood at 33.8 °C. The folding enthalpy in data set [2] is -6.56 kcal/mol.
The like results for GATCCCCTTAGGGATC ((((((....)))))) were, in that order, 63.2 °C and -45 kcal/mol.
The corresponding values for GATCTTCTAAAAGATC ((((((....)))))) are 42 °C and -30.2 kcal/mol.
The corresponding values for GCGACACGTCGC ((((....)))) are 61.4 °C and -28.3 kcal/mol.
In the case of CGCGGAAAAGTCCGCG ((((((....)))))), the Tm in data set [1] is 60.9 °C. The folding enthalpy in data set [2] is -38.4 kcal/mol.
Turning to GGAGGGCGAAAGCCTTCC (((.(((....))).))), in data set [1], the Tm came out at 61.9 °C. Further, the folding enthalpy in data set [2] is -24.9 kcal/mol.
The corresponding values for GGTCCCGAAAGGGCTACC ((((((....)))..))) are 39.8 °C and -10.9 kcal/mol.
The corresponding values for GATGATGAAAATCATC ((((((....)))))) are 51.2 °C and -29 kcal/mol.
